From PMC5035790 (Annals of Oncology, 2016)

Assays:
p110α = conditions: read-out: IC50 p110α; cited from earlier work
advanced solid tumors = experiment: Tumor response by investigator, modified RECIST version 1.1; type: in vivo, human
How it was run: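 Solid-tumour patients (dose-escalation cohorts 0.1–1.2 mg/kg, expansion at 0.8 mg/kg) received a 1-h IV infusion on days 1, 8 and 15 of 28-day cycles until progression. Response was by investigator assessment using modified RECIST 1.1. PTEN loss by IHC was defined as 0% tumour cells staining, low as 1% to <5%, and positive as ≥5%.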

[1] = Blood pressure monitoring after infusion; type: in vivo, human
non-Hodgkin's lymphoma = experiment: Tumor response by International Working Group response criteria for lymphoma; type: in vivo, human; conditions: follicular lymphoma (FL), six patients
How it was run: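 NHL expansion cohort (follicular lymphoma and DLBCL) received 0.8 mg/kg as a 1-h IV infusion on days 1, 8 and 15 of each 28-day cycle, continued until progression or unfavourable risk:benefit. Response was judged by investigator assessment using International Working Group lymphoma criteria.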

plasma glucose = experiment: Plasma glucose and insulin pharmacodynamics; type: in vivo, human; conditions: 33 of 51; blood glucose >200 mg/dl

COc1c(OCCCN2CCOCC2)ccc2c1N=C(NC(=O)c1cnc(N)nc1)N1CCN=C21 [copanlisib, Copanlisib]
IC50 (p110α): 0.5 nM | tumor reduction (advanced solid tumors; 1 patient with endometrial carcinoma, 0.4 mg/kg cohort, stable disease): > 25% | objective response or stable disease for >4 cycles (advanced solid tumors; 10 patients without complete PTEN loss): none | partial response (PR) (advanced solid tumors; 48 patients with solid tumors, 2 patients, 1 confirmed, 1 unconfirmed): 4% | complete response (CR) (advanced solid tumors; 48 patients with solid tumors, one patient): 2% | disease progression by clinical judgment (advanced solid tumors; 48 patients with solid tumors, seven patients): 15% | patients with stable disease ≥6 cycles (advanced solid tumors; of the 15 patients with stable disease): 6 patients | cycles until CR (advanced solid tumors; patient with endometrial carcinoma, PIK3CA and PTEN mutations, complete PTEN loss, 0.8 mg/kg): 10 cycles | overall response rate (advanced solid tumors; patients with solid tumors): 6% | CR, PR, or stable disease lasting ≥6 cycles (advanced solid tumors; solid tumors at MTD with complete PTEN loss, 3 of 7): 43% | CR, PR, or stable disease (advanced solid tumors; solid tumors at MTD without PTEN loss, seven patients): none | time of peak of post-infusion increase in blood pressure ([1]; in vivo): 1 to 2 h | time to resolution of post-infusion increase in blood pressure ([1]; post-infusion): ≤ 24 h | response rate (non-Hodgkin's lymphoma): 100% | non-diabetic patients receiving at least 1 dose of short-acting insulin (plasma glucose): 65%
